In article PMC10663723 (RSC Advances, 2023):
Converted amounts (≈) assume the structure as drawn.

Tests used:
[1] = MTT cell viability assay, HFF cells; type: cell-based; settings: human, HFF cells (non-cancer human foreskin fibroblasts)
Summary of the method: (§1)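 Cells plated at 10000/well in DMEM with 10% FBS and incubated 20 h at 37 °C, 5% CO2. Test compound (20 mg mL−1 DMSO stock, diluted in medium) was applied at 0.1–100 μg mL−1 for 48 h; 0.5% final DMSO served as vehicle control. MTT (0.5 mg mL−1) was added for 4 h at 37 °C in the dark, formazan was dissolved in DMSO, and absorbance was read at 570 nm.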

[2] = test system: cervical cancer cells (HeLa); assay: MTT cell viability assay, HeLa cells; type: cell-based; settings: Homo sapiens, 48 h, read-out: EC50, HeLa
Summary of the method: as §1

[3] = test system: triple-negative breast cancer cells (MDA-MB-231); assay: MTT cell viability assay, MDA-MB-231 cells; type: cell-based, human; settings: CC50 HFF / EC50 MDA-MB-231
Summary of the method: as §1

lung cancer cells (A549) = assay: MTT cell viability assay, A549 cells; type: cell-based, human
Summary of the method: as §1

EC50 [2]: 1.69 µg/mL (≈ 3.11 µM)
EC50 (lung cancer cells (A549); Homo sapiens, A549, 48 h, read-out: EC50, A549): 2.68 µg/mL (≈ 4.93 µM)
Compound: COc1cccc2c1C(=O)c1c(O)c3c(c(O)c1C2=O)C[C@@](O)(C(=O)CO)C[C@@H]3O[C@H]1C[C@H](N)[C@H](O)[C@H](C)O1 [doxorubicin]
CC50 at 48 h [1]: 8.96 µg/mL (≈ 16.5 µM)
SI (selectivity index) MDA-MB-231 with respect to HFF cells [3]: 2.73
SI (selectivity index) A549 with respect to HFF cells (lung cancer cells (A549); CC50 HFF / EC50 A549): 2.83
